# Published values gathered from unrelated publications.
Structure (SMILES),target or system,assay,system,conditions,quantity,result
CN[C@H](CC(C)C)C(=O)N[C@H]1C(=O)N[C@@H](CC(N)=O)C(=O)N[C@H]2C(=O)N[C@H]3C(=O)N[C@H](C(=O)N[C@H](C(=O)O)c4cc(O)cc(O)c4-c4cc3ccc4O)[C@H](O)c3ccc(c(Cl)c3)Oc3cc2cc(c3O[C@@H]2O[C@H](CO)[C@@H](O)[C@H](O)[C@H]2O[C@H]2C[C@](C)(N)[C@H](O)[C@H](C)O2)Oc2ccc(cc2Cl)[C@H]1O,Streptococcus pneumoniae,microbial growth,PRSP,clinical isolate,MIC90,1 µg/mL
CCCS(=O)(=O)Oc1ccc(C=NNC(=O)CSc2nc3ccc(Cl)cc3c(=O)n2-c2ccccc2)cc1OC,Klebsiella pneumoniae,"microbial growth, well diffusion",,20 µg/mL,inhibition zone,2 mm
Cc1nc(Nc2ncc(C(=O)Nc3c(C)cccc3Cl)s2)cc(N2CC[C@H](O)C2)n1,U2932,"cell growth or viability, ATP luminescence",,"10 µM, 72 h",inhibition,58%
CC1(C)C[C@H]2[C@H]1CC[C@]1(C)CCC[C@@]2(n2cc(C(=O)NCCN)nn2)C1,HT-29,"cell growth or viability, CCK-8",,50 µM,inhibition,78.3%
COc1ccc(C=NNC(=O)CSc2nc3c(C)cccc3c(=O)n2-c2ccccc2)cc1OS(C)(=O)=O,Klebsiella pneumoniae,"microbial growth, well diffusion",,20 µg/mL,inhibition zone,2 mm
CC1(C)C[C@H]2[C@H]1CC[C@]1(C)CCC[C@@]2(n2cc(C(=O)NC3CCNCC3)nn2)C1,HT-29,"cell growth or viability, CCK-8",,50 µM,inhibition,74.4%
CCCS(=O)(=O)Oc1ccc(C=NNC(=O)CSc2nc3c(C)cccc3c(=O)n2-c2ccccc2)cc1OC,Klebsiella pneumoniae,"microbial growth, well diffusion",,20 µg/mL,inhibition zone,2 mm
O=c1c2cc(Cl)ccc2nc(-c2ccccc2)n1N=Cc1c(F)cccc1Cl,LLC-PK1,"cell growth or viability, MTT",,72 h,IC50,46.4 µM
CC1(C)C[C@H]2[C@H]1CC[C@]1(C)CCC[C@@]2(n2cc(C(=O)N3CCNCC3)nn2)C1,HT-29,"cell growth or viability, CCK-8",,10 µM,inhibition,91.6%
CC(=O)NC[C@H]1CN(c2ccc(N3CCOCC3)c(F)c2)C(=O)O1,Streptococcus pneumoniae,"microbial growth, agar dilution",ATCC49619,,MIC,0.5 µg/mL
O=c1c2cc(Cl)ccc2nc(-c2ccccc2)n1N=Cc1ccc(Cl)c(Cl)c1,LLC-PK1,"cell growth or viability, MTT",,72 h,IC50,337 µM
CCS(=O)(=O)Oc1ccc(C=NNC(=O)CSc2nc3ccc(Cl)cc3c(=O)n2-c2ccccc2)cc1,Klebsiella pneumoniae,"microbial growth, well diffusion",,20 µg/mL,inhibition zone,2 mm
CC1(C)C[C@H]2[C@H]1CC[C@]1(C)CCC[C@@]2(n2cc(CN3CCOCC3)nn2)C1,HT-29,"cell growth or viability, CCK-8",,10 µM,inhibition,< 50%
O=c1oc2ccccc2c(Nc2ccccc2)c1I,Klebsiella pneumoniae,"microbial growth, broth dilution",,,MIC90,9 µg/mL
CC[C@H]1OC(=O)[C@H](C)[C@@H](O[C@H]2C[C@@](C)(OC)[C@@H](O)[C@H](C)O2)[C@H](C)[C@@H](O[C@@H]2O[C@H](C)C[C@H](N(C)C)[C@H]2O)[C@](C)(O)C[C@@H](C)/C(=N\OCOCCOC)[C@H](C)[C@@H](O)[C@]1(C)O,Streptococcus pneumoniae,microbial growth,PRSP,clinical isolate,MIC90,16 µg/mL
CCS(=O)(=O)Oc1cc(C=NNC(=O)CSc2nc3ccc(Cl)cc3c(=O)n2-c2ccccc2)ccc1OC,Klebsiella pneumoniae,"microbial growth, well diffusion",,20 µg/mL,inhibition zone,2 mm
CC1(C)C[C@H]2[C@H]1CC[C@]1(C)CCC[C@@]2(NS(=O)(=O)c2ccc(OC(F)(F)F)cc2)C1,HT-29,"cell growth or viability, CCK-8",,50 µM,inhibition,75.9%
CC1(C)S[C@@H]2[C@H](NC(=O)[C@H](N)c3ccccc3)C(=O)N2[C@H]1C(=O)O,Streptococcus pneumoniae,"microbial growth, agar dilution",ATCC49619,,MIC,0.5 µg/mL
CCS(=O)(=O)Oc1cc(C=NNC(=O)CSc2nc3c(C)cccc3c(=O)n2-c2ccccc2)ccc1OC,Klebsiella pneumoniae,"microbial growth, well diffusion",,20 µg/mL,inhibition zone,3 mm
CC1(C)C[C@H]2[C@H]1CC[C@]1(C)CCC[C@@]2(NS(=O)(=O)C(C)(C)C)C1,HT-29,"cell growth or viability, CCK-8",,50 µM,inhibition,71.4%
CN(C)c1ccc(C=Nn2c(-c3ccccc3)nc3ccc(Cl)cc3c2=O)cc1,LLC-PK1,"cell growth or viability, MTT",,72 h,IC50,62.8 µM
CC(C)(O/N=C(\C(=O)N[C@@H]1C(=O)N2C(C(=O)[O-])=C(C[n+]3ccccc3)CS[C@H]12)c1csc(N)n1)C(=O)O,Klebsiella pneumoniae,"microbial growth, broth dilution",ATCC43816,,MIC,< 0.5 µg/mL
COc1ccc(-c2cn([C@@]34CCC[C@@](C)(CC[C@@H]5[C@@H]3CC5(C)C)C4)nn2)cc1,HT-29,"cell growth or viability, CCK-8",,50 µM,inhibition,44.8%
Nc1ccc(S(=O)(=O)Nc2ncccn2)cc1,Klebsiella pneumoniae,"microbial growth, well diffusion",,20 µg/mL,inhibition zone,2 mm
CC1(C)C[C@H]2[C@H]1CC[C@]1(C)CCC[C@@]2(NS(=O)(=O)c2cc(Cl)cc(Cl)c2O)C1,HT-29,"cell growth or viability, CCK-8",,10 µM,inhibition,< 50%
Cc1cccc2c(=O)n(-c3ccccc3)c(SCC(=O)NN=Cc3ccc(OS(C)(=O)=O)cc3)nc12,Klebsiella pneumoniae,"microbial growth, well diffusion",,20 µg/mL,inhibition zone,3 mm
C=C[C@]1(C)C[C@@H](OC(=O)CS[C@@H]2C[C@H]3CC[C@@H](C2)N3C)[C@]2(C)[C@H](C)CC[C@]3(CCC(=O)[C@H]32)[C@@H](C)[C@@H]1O,Streptococcus pneumoniae,"microbial growth, agar dilution",ATCC49619,,MIC,0.0312 µg/mL
